Laboratory results reported in ChEMBL document CHEMBL4673407, “Fragment-Based Discovery of Novel Allosteric MEK1 Binders” (ACS Med Chem Lett, 2021).

Assays:
[1] = Octanol-water partition coefficient, log D of the compound at pH 7.4 by shake flask method; type: physicochemical
[2] = target: T1, Dual specificity mitogen-activated protein kinase kinase 1 (Homo sapiens, UniProt Q02750); test: Binding affinity to full length biotinylated 6His/Avi-tagged/Tev-fused human MEK1 expressed in Escherichia coli in absence of AMP-PNP by SPR assay
[3] = target: T1, Dual specificity mitogen-activated protein kinase kinase 1; test: Binding affinity to full length biotinylated 6His/Avi-tagged/Tev-fused human MEK1 expressed in Escherichia coli in presence of AMP-PNP by SPR assay
[4] = Intrinsic clearance in human liver microsomes; type: ADME, Microsome; conditions: read-out: CLH
How it was run: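 Human liver microsomal stability; intrinsic clearance expressed in μL/(min mg).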

[5] = Intrinsic clearance in rat hepatocytes; type: ADME, cell-based, Hepatocyte
How it was run: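 Rat hepatocyte stability; intrinsic clearance expressed in μL/(min 1E6) cells.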

T1 sequence (Q02750 whole entry, the tested form may be a part): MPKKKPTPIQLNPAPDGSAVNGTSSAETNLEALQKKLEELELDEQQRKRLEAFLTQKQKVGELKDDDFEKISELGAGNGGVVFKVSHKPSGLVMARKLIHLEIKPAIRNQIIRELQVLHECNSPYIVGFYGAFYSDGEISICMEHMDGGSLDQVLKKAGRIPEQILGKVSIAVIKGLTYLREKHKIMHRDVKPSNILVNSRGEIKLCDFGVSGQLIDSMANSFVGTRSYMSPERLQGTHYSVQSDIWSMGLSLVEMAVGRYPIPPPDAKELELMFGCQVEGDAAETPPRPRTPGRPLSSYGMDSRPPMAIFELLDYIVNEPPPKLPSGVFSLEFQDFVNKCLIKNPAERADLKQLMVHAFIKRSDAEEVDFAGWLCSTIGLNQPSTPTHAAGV

Row | SMILES | logD [1] | also measured
1 | O=C(CC1SCCNC1=O)Nc1ccc(OC(F)F)cc1 (stereo not drawn) | 1.5 | –
2 | COc1ccccc1NC(=O)CC1SCCNC1=O (stereo not drawn) | 0.8 | –
3 | CCOc1ccc(NC(=O)CC2SCCNC2=O)cc1 (stereo not drawn) | 1.3 | –
4 | CC(=O)Nc1ccc2c(C(F)(F)F)cc(=O)oc2c1 | 1.8 | –
5 | O=c1[nH]ccc2nc(-c3ccccc3)cn12 | 2 | –
6 | O=C(CC1SCCNC1=O)Nc1ccc(OC(F)(F)F)cc1 (stereo not drawn) | – | Kd [3]: > 1000 µM
7 | O=C(CC1SCCNC1=O)Nc1ccccc1 (stereo not drawn) | 0.8 | –
8 | CCN(C)c1cc(-c2ccccc2O)nc2nccn12 | 2.9 | –
9 | COc1ccc(N(C)C(=O)CC2SCCNC2=O)cc1 (stereo not drawn) | – | Kd [3]: > 1000 µM
10 | COc1ccc(-c2cccc(=O)[nH]2)cc1 | 1.4 | –
11 | COc1ccc(C2CC(=O)NCCS2)cc1 (stereo not drawn) | 1.6 | –
12 | O=C(c1cccnc1)c1cc2ccccc2[nH]1 | 2.3 | Kd [2]: 59 µM; Kd [3]: 65 µM

Now from value to compound, other results behind:

Row | logD [1] | SMILES | also measured
13 | 1.2 | O=C(CC1SCCNC1=O)Nc1ccc(F)cc1 (stereo not drawn) | –
14 | 2.3 | O=C(CC1SCCNC1=O)Nc1ccc(Cl)c(Cl)c1 (stereo not drawn) | Kd [2]: 87 µM; Kd [3]: 65 µM
15 | 0.1 | O=C(CC1SCCNC1=O)Nc1ccc(O)cc1 (stereo not drawn) | –
16 | 1.1 | COc1ccc(NC(=O)CC2SCCNC2=O)cc1F (stereo not drawn) | –
17 | 1.8 | O=C(CC1SCCNC1=O)Nc1ccc(Cl)cc1 (stereo not drawn) | Kd [2]: 14 µM; Kd [3]: 7.4 µM
18 | 1 | COc1cccc(NC(=O)CC2SCCNC2=O)c1 (stereo not drawn) | –
19 | 0.9 | O=C(CC1SCCNC1=O)Nc1ccc2c(c1)OCO2 (stereo not drawn) | –
20 | 0.8 | COc1ccc(NC(=O)CC2SCCNC2=O)cc1 (stereo not drawn) | microsomal CLint [4]: 8 µL/min/mg; CLH [5]: 34 µL/min
